Experimental data as given in ChEMBL document CHEMBL1152799, “Mixed kappa/mu opioid receptor agonists: the 6 beta-naltrexamines” (J Med Chem, 2009).
The source made the active and inactive calls. The calls are words filed in the database; no cut-off is given here.

Tests used:
Mu-type opioid receptor [1] = molecular target: T1, Mu-type opioid receptor (Rattus norvegicus, UniProt P33535); assay: Displacement of [3H]diprenorphine from rat mu opioid receptor expressed in rat C6 cell membrane by liquid scintillation and luminescence counter
T1 sequence (P33535 whole entry): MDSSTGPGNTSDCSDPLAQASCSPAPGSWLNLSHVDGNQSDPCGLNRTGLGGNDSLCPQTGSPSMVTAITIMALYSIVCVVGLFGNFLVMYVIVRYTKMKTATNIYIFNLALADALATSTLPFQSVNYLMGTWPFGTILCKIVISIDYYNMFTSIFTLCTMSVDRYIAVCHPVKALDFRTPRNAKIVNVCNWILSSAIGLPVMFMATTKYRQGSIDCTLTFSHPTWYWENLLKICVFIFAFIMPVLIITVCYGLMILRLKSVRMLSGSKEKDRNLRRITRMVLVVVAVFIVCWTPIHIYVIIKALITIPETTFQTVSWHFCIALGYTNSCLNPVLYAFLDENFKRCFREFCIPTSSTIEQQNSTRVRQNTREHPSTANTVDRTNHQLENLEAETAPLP

[2] = molecular target: Mu-type opioid receptor (Rattus norvegicus) (UniProt P33535); assay: Agonist activity at rat mu opioid receptor expressed in rat C6 cell membrane assessed as stimulation of [35S]GTPgammaS binding relative to DAMGO; type: functional, cell membranes
Sequence of Mu-type opioid receptor (Rattus norvegicus) (P33535 whole entry): as above
How it was run: (§1)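 Membranes from CHOκ (human KOR, grown in DMEM-F12) or C6μ (rat MOR, DMEM) cells, 20 μg, incubated 60 min at 25 °C in 20 mM Tris-HCl pH 7.4, 5 mM MgCl2, 100 mM NaCl, 2.2 mM fresh DTT, 30 μM GDP, 0.1 nM [35S]GTPγS with compound; filtered on GF/C, scintillation counting; efficacy versus U69593 (KOR) or DAMGO (MOR); mean ± SEM of three experiments.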

[3] = molecular target: T2, Kappa-type opioid receptor (Homo sapiens, UniProt P41145); assay: Agonist activity at human kappa opioid receptor expressed in CHO cell membrane assessed as stimulation of [35S]GTPgammaS binding relative to U69593; type: functional, cell membranes; how it was run: as §1
T2 sequence (P41145 whole entry): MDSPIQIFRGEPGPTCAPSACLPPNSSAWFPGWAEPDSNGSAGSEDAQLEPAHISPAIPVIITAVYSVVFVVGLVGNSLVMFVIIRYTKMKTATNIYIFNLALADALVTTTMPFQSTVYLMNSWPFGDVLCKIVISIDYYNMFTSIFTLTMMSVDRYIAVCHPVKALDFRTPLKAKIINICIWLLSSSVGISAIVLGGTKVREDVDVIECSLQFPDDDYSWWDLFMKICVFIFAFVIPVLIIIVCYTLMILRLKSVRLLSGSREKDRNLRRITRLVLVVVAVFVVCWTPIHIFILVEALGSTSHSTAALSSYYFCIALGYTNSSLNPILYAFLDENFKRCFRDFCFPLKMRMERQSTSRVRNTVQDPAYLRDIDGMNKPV

Mu-type opioid receptor [4] = molecular target: T1, Mu-type opioid receptor; assay: Agonist activity at rat mu opioid receptor expressed in rat C6 cell membrane assessed as stimulation of [35S]GTPgammaS binding; type: functional, cell membranes; how it was run: as §1
[5] = molecular target: T2, Kappa-type opioid receptor; assay: Agonist activity at human kappa opioid receptor expressed in CHO cell membrane assessed as stimulation of [35S]GTPgammaS binding; type: functional, cell membranes; how it was run: as §1
[6] = molecular target: T2, Kappa-type opioid receptor; assay: Displacement of [3H]diprenorphine from human kappa opioid receptor expressed in CHO cell membrane by liquid scintillation and luminescence counter
[7] = molecular target: Mu-type opioid receptor (Rattus norvegicus) (UniProt P33535); assay: Antagonist activity at rat mu opioid receptor expressed in rat C6 cell membrane assessed as DAMGO-stimulated of [35S]GTPgammaS binding; type: functional, cell membranes
How it was run: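 C6 glioma membranes with stably expressed rat MOR; antagonism of DAMGO-stimulated [35S]GTPγS binding reported as Ke; incubation 60 min, 25 °C, in Tris-HCl pH 7.4 with MgCl2, NaCl, DTT, 30 μM GDP, 0.1 nM [35S]GTPγS; filtration and scintillation read-out.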

O=C(/C=C/c1ccccc1[N+](=O)[O-])N[C@@H]1CC[C@@]2(O)[C@H]3Cc4ccc(O)c5c4[C@@]2(CCN3CC2CC2)[C@H]1O5
Ki (Mu-type opioid receptor [1]): 0.35 nM
Activity [2]: 6.7%
Activity [3]: 81%
EC50 (Mu-type opioid receptor [4]): 0.69 nM
EC50 [5]: 1.9 nM
Ki [6]: 0.3 nM

O=C(/C=C/c1ccccc1)N[C@@H]1CC[C@@]2(OC(=O)Cc3ccccc3)[C@H]3Cc4ccc(O)c5c4[C@@]2(CCN3CC2CC2)[C@H]1O5
Ki (Mu-type opioid receptor [1]): 0.28 nM
Activity [2]: 41%
Activity [3]: 76%
EC50 (Mu-type opioid receptor [4]): 1.3 nM
EC50 [5]: 0.49 nM
Ki [6]: 0.26 nM

C=CCO[C@@]12CC[C@@H](NC(=O)/C=C/c3ccccc3)[C@@H]3Oc4c(O)ccc5c4[C@@]31CCN(CC1CC1)[C@@H]2C5
Ki (Mu-type opioid receptor [1]): 0.25 nM
Activity [2]: 39%
Activity [3]: 120%
EC50 (Mu-type opioid receptor [4]): 0.6 nM
EC50 [5]: 0.079 nM
Ki [6]: 0.12 nM

COc1ccccc1/C=C/C(=O)N[C@@H]1CC[C@@]2(O)[C@H]3Cc4ccc(O)c5c4[C@@]2(CCN3CC2CC2)[C@H]1O5
Activity [2]: 21%
Activity [3]: 105%

O=C(/C=C/c1ccccc1)N[C@@H]1CC[C@@]2(O)[C@H]3Cc4ccc(O)c5c4[C@@]2(CCN3CC2CC2)[C@H]1O5
Ki (Mu-type opioid receptor [1]): 0.17 nM
Activity [2]: 21%
Activity [3]: 100%
EC50 (Mu-type opioid receptor [4]): 1.8 nM
EC50 [5]: 0.12 nM
Ki [6]: 0.043 nM

O=C(/C=C/c1ccccc1)N[C@@H]1CC[C@@]2(OCc3ccccc3)[C@H]3Cc4ccc(O)c5c4[C@@]2(CCN3CC2CC2)[C@H]1O5
Ki (Mu-type opioid receptor [1]): 0.16 nM
Activity [2]: 19%
Activity [3]: 97%
EC50 (Mu-type opioid receptor [4]): 2 nM
EC50 [5]: 0.78 nM
Ki [6]: 0.86 nM

O=C(/C=C/c1ccccc1Cl)N[C@@H]1CC[C@@]2(O)[C@H]3Cc4ccc(O)c5c4[C@@]2(CCN3CC2CC2)[C@H]1O5
Ki (Mu-type opioid receptor [1]): 0.079 nM
Activity [2]: 17%
Activity [3]: 97%
EC50 (Mu-type opioid receptor [4]): 12 nM
EC50 [5]: 0.4 nM
Ki [6]: 0.27 nM

O=C(/C=C/c1cccc([N+](=O)[O-])c1)N[C@@H]1CC[C@@]2(O)[C@H]3Cc4ccc(O)c5c4[C@@]2(CCN3CC2CC2)[C@H]1O5
Ki (Mu-type opioid receptor [1]): 0.11 nM
Activity [2]: 20%
Activity [3]: 100%
EC50 (Mu-type opioid receptor [4]): 0.18 nM
EC50 [5]: 0.12 nM
Ki [6]: 0.36 nM

O=C(/C=C/c1ccccc1)N[C@@H]1CC[C@@]2(OC(=O)c3ccccc3)[C@H]3Cc4ccc(O)c5c4[C@@]2(CCN3CC2CC2)[C@H]1O5
Ki (Mu-type opioid receptor [1]): 0.42 nM
Activity [2]: inactive
Activity [3]: 26%
EC50 [5]: 9.8 nM
Ke [7]: 0.41 nM
Ki [6]: 1.1 nM

CC(=O)O[C@@]12CC[C@@H](NC(=O)/C=C/c3ccccc3)[C@@H]3Oc4c(O)ccc5c4[C@@]31CCN(CC1CC1)[C@@H]2C5
Ki (Mu-type opioid receptor [1]): 0.21 nM
Activity [2]: 19%
Activity [3]: 97%
EC50 (Mu-type opioid receptor [4]): 1 nM
EC50 [5]: 2.4 nM
Ki [6]: 0.59 nM
